How the values were obtained:
H4IIE cells [1] = test: CeeTox cellular ATP content; details: 24 hr
H4IIE cells [2] = test: CeeTox membrane toxicity; details: 24 hr, α-GST leakage
H4IIE cells [3] = type: cell-based; details: 24 hr
Caspase 3 = test: CeeTox apoptosis; type: cell-based, rat; details: H4IIE cells; for Caspase 3 Activity (Index/Dose): dose: dose at which the index was seen; for Caspase 3 Activity (Index/Dose): index: index of RFU
H4IIE cells [4] = test: CeeTox analysis composite; type: cell-based, rat; details: for TC50 for all general toxicity measures (range over endpoints): H4IIE cells, 24 hr, range across CeeTox endpoints
H4IIE cells [5] = test: CeeTox cell mass; details: 24 hr
[6] = system: Intracellular glutathione (GSH); test: CeeTox intracellular glutathione; details: H4IIE cells
8-Isoprostane (8-ISO) = test: CeeTox lipid peroxidation measured as 8-isoprostane; details: H4IIE cells, 8-ISO score
P-glycoprotein (PgP) = test: P-glycoprotein; type: cell-based, rat; details: H4IIE cells, MTT, 24 hr, single exposure concentration (20 or 50 μM), without CSA
CYP2D6 = CYP2D6 (Homo sapiens, UniProt P10635); test: Cloe Screen Cytochrome P450 Inhibition assay; type: in vitro ADME
Method in brief: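 Run blinded. […] Metabolite formation was monitored by LC-MS/MS. IC50 was calculated from the decrease in metabolite formation relative to vehicle control. Quinidine served as positive control inhibitor.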

CYP1A2 = biological target: T1, CYP1A2 (Homo sapiens, UniProt P05177); test: Cloe Screen Cytochrome P450 Inhibition assay; type: in vitro ADME; details: for CYP1A2 inhibition classification: classified from IC50
T1 sequence (P05177 1-516): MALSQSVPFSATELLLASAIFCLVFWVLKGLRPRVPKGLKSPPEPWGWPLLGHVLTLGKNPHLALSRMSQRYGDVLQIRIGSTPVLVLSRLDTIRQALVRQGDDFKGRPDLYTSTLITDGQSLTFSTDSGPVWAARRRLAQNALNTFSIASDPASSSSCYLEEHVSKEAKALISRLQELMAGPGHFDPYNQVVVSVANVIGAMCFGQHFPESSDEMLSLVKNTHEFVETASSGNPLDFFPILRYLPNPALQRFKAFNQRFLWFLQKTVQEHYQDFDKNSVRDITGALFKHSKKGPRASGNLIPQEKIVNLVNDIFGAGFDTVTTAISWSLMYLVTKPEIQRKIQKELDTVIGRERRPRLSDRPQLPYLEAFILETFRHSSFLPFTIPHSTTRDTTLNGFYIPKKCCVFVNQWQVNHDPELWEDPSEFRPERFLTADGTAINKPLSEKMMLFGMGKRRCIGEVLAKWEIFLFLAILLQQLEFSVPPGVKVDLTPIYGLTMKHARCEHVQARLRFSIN

CYP3A4 = CYP3A4 (Homo sapiens, UniProt P08684); test: Cloe Screen Cytochrome P450 Inhibition assay; type: in vitro ADME
S. typhimurium TA989 = test: Ames test for mutagenicity, frame-shift strain; type: cell-based; details: first TA98 column; for TA98+S9: with S9, up to 10 μM; for TA98−S9: without S9, up to 10 μM
P-glycoprotein (MDR1) = test: BBB penetration; type: in vitro ADME, canine; details: dog, MDCK-MDR1
Method in brief: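 MDCK cells transfected with human MDR1 (P-gp) were grown to a confluent monolayer over 4 days. Test compound was added apically, and A→B transport was followed over 60 min; B→A transport was also measured. Compound on each side was quantified by GC/MS. Papp was calculated for both directions, and efflux ratio = Papp B→A/Papp A→B. High BBB potential: Papp A→B ≥3.0×10⁻⁶ cm/s and efflux <3.0.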

CYP2C9 = CYP2C9 (Homo sapiens, UniProt P11712); test: Cloe Screen Cytochrome P450 Inhibition assay; type: in vitro ADME
CYP2C19 = CYP2C19 (Homo sapiens, UniProt P33261); test: Cloe Screen Cytochrome P450 Inhibition assay; type: in vitro ADME
Chain of CYP2C19 (P33261 whole entry): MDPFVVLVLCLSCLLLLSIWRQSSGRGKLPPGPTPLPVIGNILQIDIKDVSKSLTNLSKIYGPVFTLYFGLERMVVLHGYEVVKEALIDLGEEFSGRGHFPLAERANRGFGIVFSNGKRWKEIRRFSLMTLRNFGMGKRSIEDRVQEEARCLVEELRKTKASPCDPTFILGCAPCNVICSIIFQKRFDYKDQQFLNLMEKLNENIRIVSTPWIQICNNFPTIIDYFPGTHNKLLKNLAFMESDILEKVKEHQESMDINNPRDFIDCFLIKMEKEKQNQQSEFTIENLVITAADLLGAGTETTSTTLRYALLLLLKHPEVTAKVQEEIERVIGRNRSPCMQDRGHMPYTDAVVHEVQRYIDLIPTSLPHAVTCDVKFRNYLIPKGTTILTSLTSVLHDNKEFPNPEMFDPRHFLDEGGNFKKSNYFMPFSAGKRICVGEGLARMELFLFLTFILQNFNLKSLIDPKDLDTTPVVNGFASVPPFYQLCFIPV

Chain of CYP3A4 (P08684 2-503): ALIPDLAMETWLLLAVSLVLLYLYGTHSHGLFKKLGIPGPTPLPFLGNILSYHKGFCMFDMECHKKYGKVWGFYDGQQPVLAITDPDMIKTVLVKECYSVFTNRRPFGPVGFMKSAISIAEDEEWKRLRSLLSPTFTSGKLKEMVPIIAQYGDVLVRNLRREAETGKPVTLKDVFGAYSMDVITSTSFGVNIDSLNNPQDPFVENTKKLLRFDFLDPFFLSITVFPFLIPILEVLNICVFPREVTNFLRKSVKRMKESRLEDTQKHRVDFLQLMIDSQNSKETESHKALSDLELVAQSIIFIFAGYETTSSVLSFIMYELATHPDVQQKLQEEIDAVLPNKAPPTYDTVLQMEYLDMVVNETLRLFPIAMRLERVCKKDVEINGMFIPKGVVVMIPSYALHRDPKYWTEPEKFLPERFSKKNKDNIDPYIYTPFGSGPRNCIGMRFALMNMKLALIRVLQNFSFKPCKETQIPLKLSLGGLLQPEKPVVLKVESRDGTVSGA
Chain of CYP2C9 (P11712 whole entry): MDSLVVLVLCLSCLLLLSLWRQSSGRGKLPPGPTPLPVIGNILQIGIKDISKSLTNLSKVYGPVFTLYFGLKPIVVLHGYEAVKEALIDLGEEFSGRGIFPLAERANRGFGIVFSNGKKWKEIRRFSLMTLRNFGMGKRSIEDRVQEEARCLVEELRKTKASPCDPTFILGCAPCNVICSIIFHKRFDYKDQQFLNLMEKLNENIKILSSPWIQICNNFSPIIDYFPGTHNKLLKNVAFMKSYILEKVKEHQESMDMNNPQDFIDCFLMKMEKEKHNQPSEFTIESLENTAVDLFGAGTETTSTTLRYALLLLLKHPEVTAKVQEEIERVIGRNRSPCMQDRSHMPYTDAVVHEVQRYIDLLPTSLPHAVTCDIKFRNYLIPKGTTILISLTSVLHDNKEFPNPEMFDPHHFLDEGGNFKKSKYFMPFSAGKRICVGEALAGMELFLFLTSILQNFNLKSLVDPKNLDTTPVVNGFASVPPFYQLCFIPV
Chain of CYP2D6 (P10635 whole entry): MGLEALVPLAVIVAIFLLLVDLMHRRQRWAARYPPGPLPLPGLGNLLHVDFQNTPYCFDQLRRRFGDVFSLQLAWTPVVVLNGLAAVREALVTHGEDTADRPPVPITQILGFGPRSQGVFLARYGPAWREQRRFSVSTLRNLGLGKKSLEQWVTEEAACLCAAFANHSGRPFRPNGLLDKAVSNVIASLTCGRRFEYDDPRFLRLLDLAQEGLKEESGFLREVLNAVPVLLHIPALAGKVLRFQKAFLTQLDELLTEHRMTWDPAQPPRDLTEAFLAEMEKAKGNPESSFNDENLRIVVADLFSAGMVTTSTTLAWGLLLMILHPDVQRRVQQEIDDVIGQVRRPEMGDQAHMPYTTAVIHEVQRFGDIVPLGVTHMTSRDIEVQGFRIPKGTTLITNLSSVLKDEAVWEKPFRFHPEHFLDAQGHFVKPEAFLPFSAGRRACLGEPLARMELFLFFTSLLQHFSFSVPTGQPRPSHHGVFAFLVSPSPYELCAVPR

| SMILES | ATP TC50 (H4IIE cells [1]) | MemTox TC50 (H4IIE cells [2]) | MTT TC50 (H4IIE cells [3]) | Caspase 3 Activity (Index/Dose): dose (Caspase 3) | Caspase 3 Activity (Index/Dose): index (Caspase 3) | Cell Mass TC50 (H4IIE cells [5]) | Total GSH TC50 [6] | Membrane Lipid Peroxidation (8-Isoprostane (8-ISO)) | % Control(Compound) (P-glycoprotein (PgP)) | IC50 (CYP2D6) | IC50 (CYP1A2) | IC50 (CYP3A4) | TA98+S9 (S. typhimurium TA989) | TA98−S9 (S. typhimurium TA989) | Papp A→B at 60 min (P-glycoprotein (MDR1)) | efflux ratio at 60 min (P-glycoprotein (MDR1)) | IC50 (CYP2C9) | IC50 (CYP2C19) | CYP1A2 inhibition classification (CYP1A2) | other results |
| --- | --- | --- | --- | --- | --- | --- | --- | --- | --- | --- | --- | --- | --- | --- | --- | --- | --- | --- | --- | --- |
| CC[C@@]1(O)C(=O)OCc2c1cc1n(c2=O)Cc2cc3ccccc3nc2-1 [CAMPTOTHECIN, camptothecin, reference compound] | 5.0 µM | >300 µM | 3.2 µM | 100 | 3 (400–600 = 3) | 3.0 µM | 5.0 µM | 1 (1 = Modest increase with maximum values ≤ 15 pg/mL) | – | – | – | – | – | – | – | – | – | – | – | MemTox TC50 (μM) (H4IIE cells [2]; listed as camptothecin): not affected; TC50 for all general toxicity measures (range over endpoints) (H4IIE cells [4]): 3.0 to 5.0 µM; Ctox ranking group: probability of in vivo toxic effects (H4IIE cells [4]; per standard CeeTox criteria): high probability (1–20 high probability) |
| CCc1ccc2oc(-c3ccc(O)c(O)c3)c(O)c(=O)c2c1 [CSMC-9, 6-ethyl-3,3',4'-trihydroxy flavone] | 80 µM | >300 µM | 81 µM | 300 | 1 (0–200 = 1) | 82 µM | 149 µM | 0 | 97.0 % Control | > 10 µM | 11.6 µM | > 10 µM | Negative (Not mutagenic < 10 μM (NEGATIVE)) | Negative (Not mutagenic < 10 μM (NEGATIVE)) | 40.9 ×10⁻⁶ cm/s | 0.19 | > 10 µM | > 10 µM | – | – |
| Cc1cc(O)c(C(=O)/C=C/c2ccc(O)c(O)c2)cc1C [CSMC-10, 4',5'-dimethyl-2',3,4-trihydroxychalcone] | 75 µM | >300 µM | 83 µM | 100 | 1 (0–200 = 1) | 86 µM | 144 µM | 2 (2 = Concentration related increase with maximum values ≥ 15 pg/mL) | 73.4 % Control | > 10 µM | 6.99 µM | > 10 µM | Negative (Not mutagenic < 10 μM (NEGATIVE)) | Negative (Not mutagenic < 10 μM (NEGATIVE)) | – | – | > 10 µM | > 10 µM | moderate inhibition | – |
| Cc1ccc2oc(-c3ccc(O)c(O)c3)c(O)c(=O)c2c1 [CSMC-11, 6-methyl-3,3',4'-trihydroxy flavone] | 52 µM | >300 µM | >300 µM | 300 | 1 (0–200 = 1) | >300 µM | >300 µM | 0 | 80.3 % Control | > 10 µM | > 25 µM | > 10 µM | Negative (Not mutagenic < 10 μM (NEGATIVE)) | Negative (Not mutagenic < 10 μM (NEGATIVE)) | 6.67 ×10⁻⁶ cm/s | 0.12 | > 10 µM | > 10 µM | – | – |
| COc1cc(-c2ccc(O)c(O)c2)nc2ccccc12 [CSMC-12, 4-methoxy-2-(3,4-dihydroxyphenyl)quinoline] | 223 µM | >300 µM | 293 µM | – | – | 208 µM | >300 µM | 1 (1 = Modest increase with maximum values ≤ 15 pg/mL) | 85.9 % Control | > 10 µM | 3.7 µM | > 10 µM | Negative (Not mutagenic < 10 μM (NEGATIVE)) | Negative (Not mutagenic < 10 μM (NEGATIVE)) | – | – | > 10 µM | > 10 µM | moderate inhibition | – |
| COc1cc(-c2oc3cc(C)c(C)cc3c(=O)c2O)ccc1O [CSMC-15, 6,7-dimethyl-3,4'-dihydroxy-3'-methoxyflavone] | 78 µM | >300 µM | 74 µM | 300 | 1 (0–200 = 1) | 79 µM | 76 µM | 0 | 70.8 % Control | > 10 µM | > 25 µM | > 10 µM | Negative (Not mutagenic < 10 μM (NEGATIVE)) | Negative (Not mutagenic < 10 μM (NEGATIVE)) | 4.08 ×10⁻⁶ cm/s | 0.4 | > 10 µM | > 10 µM | – | – |
| CCOc1cc(-c2ccc(O)c(O)c2)nc2ccccc12 [CSMC-16, 4-ethoxy-2-(3,4-dihydroxyphenyl)quinoline] | 162 µM | >300 µM | 170 µM | – | – | 215 µM | 243 µM | 0 | 81.3 % Control | > 10 µM | 3.99 µM | > 10 µM | Negative (Not mutagenic < 10 μM (NEGATIVE)) | Negative (Not mutagenic < 10 μM (NEGATIVE)) | – | – | > 10 µM | > 10 µM | moderate inhibition | – |
| CC(C)Oc1cc(-c2ccc(O)c(O)c2)nc2ccccc12 [CSMC-17, 4-isopropoxy-2-(3,4-dihydroxyphenyl)quinoline] | 217 µM | >300 µM | 298 µM | – | – | 241 µM | 295 µM | 0 | 80.8 % Control | > 10 µM | 7.49 µM | > 10 µM | Negative (Not mutagenic < 10 μM (NEGATIVE)) | Negative (Not mutagenic < 10 μM (NEGATIVE)) | – | – | > 10 µM | > 10 µM | moderate inhibition | – |
| O=c1cc(-c2cc(O)c(O)c(O)c2)oc2ccccc12 [CSMC-19, 3',4',5'-trihydroxyflavone] | 256 µM | >300 µM | >300 µM | 300 | 1 (0–200 = 1) | >300 µM | >300 µM | 2 (2 = Concentration related increase with maximum values ≥ 15 pg/mL) | 88.4 % Control | > 10 µM | > 25 µM | > 10 µM | Negative (Not mutagenic < 10 μM (NEGATIVE)) | Negative (Not mutagenic < 10 μM (NEGATIVE)) | 105 ×10⁻⁶ cm/s | 0.01 | > 10 µM | > 10 µM | – | – |
| C=C(C)[C@H]1Cc2c(ccc3c2O[C@@H]2COc4cc(OC)c(OC)cc4[C@@H]2C3=O)O1 [ROTENONE, rotenone, reference compound] | 0.05 µM | 3.88 µM | 0.19 µM | – | – | 0.09 µM | 0.03 µM | 2 (2 = Concentration related increase with maximum values ≥ 15 pg/mL) | – | – | – | – | – | – | – | – | – | – | – | TC50 for all general toxicity measures (range over endpoints) (H4IIE cells [4]): 0.05 to 3.88 µM |

— PMC3653324 (Translational stroke research, 2012)
